ChEMBL document CHEMBL1147401, “Bruceanols D, E, and F three new cytotoxic quassinoids from Brucea antidysenterica” (1993)
In brackets after ≈: the same amount, converted by molar mass.

What was measured:
Format in all cases: functional
Settings in all cases: read-out: ED50 (the source's name)
KB = experiment: Cytotoxicity against human KB cells
Method in brief: (§1)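 In vitro cytotoxicity assay run by published protocols. Cell panel: human malignant melanoma ([…]), lung carcinoma (A-549), ileocecal adenocarcinoma (HCT-8), nasopharyngeal epidermoid carcinoma (KB), medulloblastoma (TE-671), and murine lymphocytic leukemia (P-388).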

A549 = experiment: Cytotoxicity against human A549 cells; method in brief: as §1
HCT-8 = experiment: Cytotoxicity against human HCT8 cells; method in brief: as §1
P388 = experiment: Cytotoxicity against mouse P388 cells; method in brief: as §1
TE-671 = experiment: Cytotoxicity against human TE671 cells; method in brief: as §1
RPMI-7951 = experiment: Cytotoxicity against human RPMI7951 cells; method in brief: as §1

SMILES | EC50 (KB) [µg/mL] | EC50 (A549) [µg/mL] | EC50 (HCT-8) [µg/mL] | EC50 (P388) [µg/mL] | EC50 (TE-671) [µg/mL] | EC50 (RPMI-7951) [µg/mL]
COC(=O)[C@]12OC[C@]34[C@H]([C@@H](O)[C@@H]1O)[C@@]1(C)[C@H](O)C(=O)C[C@@H](C)[C@@H]1C[C@H]3OC(=O)[C@H](OC(=O)/C=C(\C)C(C)C)[C@@H]24 [BRUCEANOL E] | 0.55 (≈ 0.999 µM) | 3.75 (≈ 6.81 µM) | 0.37 (≈ 0.672 µM) | 0.57 (≈ 1.04 µM) | 0.12 (≈ 0.218 µM) | 0.11 (≈ 0.2 µM)
COC(=O)[C@]12OC[C@]34[C@H]([C@@H](O)[C@@H]1O)[C@@]1(C)C(=O)C(O)=C[C@@H](C)[C@@H]1C[C@H]3OC(=O)[C@H](OC(=O)/C=C(\C)C(C)C)[C@@H]24 [BRUCEANOL F] | 0.43 (≈ 0.784 µM) | 0.55 (≈ 1 µM) | 0.13 (≈ 0.237 µM) | 0.36 (≈ 0.656 µM) | 0.09 (≈ 0.164 µM) | 0.09 (≈ 0.164 µM)
COC(=O)[C@]12OC[C@]34[C@H]([C@@H](O)[C@@H]1O)[C@@]1(C)[C@H](O)C(=O)C=C(C)[C@@H]1C[C@H]3OC(=O)[C@H](OC(=O)/C=C(\C)C(C)C)[C@@H]24 [BRUCEANOL D] | 0.08 (≈ 0.146 µM) | 0.55 (≈ 1 µM) | 0.09 (≈ 0.164 µM) | 0.09 (≈ 0.164 µM) | 0.08 (≈ 0.146 µM) | 0.09 (≈ 0.164 µM)
